Each structure is given as a SMILES string. In brackets after ≈: the same amount, converted by molar mass.

From ChEMBL document CHEMBL4610084, “Antibacterial and ATP Synthesis Modulating Compounds from Salvia tingitana” (2020) come the findings set out here.

One assay concerns Enterococcus faecalis. Briefly: Antibacterial activity against Vancomycin resistant Enterococcus faecalis MB51 after 24 hrs by microdilution assay. It counts as functional. Particulars: MB51, 24 h. Summed up: (§1)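 Broth microdilution MIC, run as in an earlier cited report. Strains are clinical isolates identified by standard methods and MALDI-TOF; E. faecalis MB19 and MB51 are Ligurian seawater isolates. Highest concentration tested was 128 μg/mL. MICs are given in μg/mL and μM, with oxacillin and vancomycin as reference antibiotics.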
Background: Dilution methods test growth across graded concentrations, often in twofold steps.
For the compound `COc1ccc(-c2cc(=O)c3c(OC)c(OC)c(OC)cc3o2)cc1`, the MIC came out at 390 µM (≈ 134 µg/mL).

For the next assay, the system named is Enterococcus faecium. Briefly: Antibacterial activity against Enterococcus faecium MB3 after 24 hrs by microdilution assay. Particulars: MB3, 24 h. It is filed as functional. A digest of the protocol: (§2)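 Broth microdilution MIC against clinical or seawater-isolated strains (identified by standard procedures and MALDI-TOF), with compound solutions and testing as in earlier work. MIC reported in μg/mL and μM.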
Compound `COc1ccc(-c2cc(=O)c3c(OC)c(OC)c(OC)cc3o2)cc1` showed an MIC of 195 µM (≈ 66.8 µg/mL).

The next assay deals with Enterococcus gallinarum. Nature of the assay: Antibacterial activity against Vancomycin resistant Enterococcus gallinarum MB111 after 24 hrs by microdilution assay. Particulars: MB111, 24 h. It counts as functional. A digest of the protocol:
as §1
In turn, `COc1ccc(-c2cc(=O)c3c(OC)c(OC)c(OC)cc3o2)cc1` registered an MIC of 195 µM (≈ 66.8 µg/mL).

In a further assay the test system is Staphylococcus capitis. Nature of the assay: Antibacterial activity against Methicillin-resistant Staphylococcus capitis MB71 after 24 hrs by microdilution assay. Particulars: MB71, 24 h. It is filed as functional. Summed up:
as §1
Regarding `COc1ccc(-c2cc(=O)c3c(OC)c(OC)c(OC)cc3o2)cc1`, the lowest concentration to inhibit growth (MIC) was 390 µM (≈ 134 µg/mL).

The next assay deals with Staphylococcus aureus. Nature of the assay: Antibacterial activity against Methicillin-resistant Staphylococcus aureus MB188 after 24 hrs by microdilution assay. It is filed as functional. Particulars: MB188, 24 h. A digest of the protocol: as §1
The compound `COc1ccc(-c2cc(=O)c3c(OC)c(OC)c(OC)cc3o2)cc1` returned a minimum inhibitory concentration (MIC) above 128 µg/mL.

A further assay relates to Enterococcus avium. Briefly: Antibacterial activity against Enterococcus avium MB119 after 24 hrs by microdilution assay. It is filed as functional. Particulars: MB119, 24 h. A digest of the protocol:
as §2
As to `COc1ccc(-c2cc(=O)c3c(OC)c(OC)c(OC)cc3o2)cc1`, the MIC came out at 390 µM (≈ 134 µg/mL).

For the next assay, the system named is Staphylococcus hominis. Nature of the assay: Antibacterial activity against Methicillin-resistant Staphylococcus hominis MB124 after 24 hrs by microdilution assay. It is filed as functional. Particulars: MB124, 24 h. A digest of the protocol:
as §1
`COc1ccc(-c2cc(=O)c3c(OC)c(OC)c(OC)cc3o2)cc1` displayed a minimal inhibitory concentration (MIC) of 390 µM (≈ 134 µg/mL).

A further assay concerns Enterococcus casseliflavus. Briefly: Antibacterial activity against Vancomycin resistant Enterococcus casseliflavus MB159 after 24 hrs by microdilution assay. Particulars: MB159, 24 h. It counts as functional. A digest of the protocol: as §1
Take `COc1ccc(-c2cc(=O)c3c(OC)c(OC)c(OC)cc3o2)cc1`: inhibition of growth (MIC) required 390 µM (≈ 134 µg/mL).

In the next assay the test system is Enterococcus faecalis. Nature of the assay: Antibacterial activity against Vancomycin resistant Enterococcus faecalis MB1 after 24 hrs by microdilution assay. It is filed as functional. Particulars: MB1, 24 h. A digest of the protocol:
as §1
Turning to `COc1ccc(-c2cc(=O)c3c(OC)c(OC)c(OC)cc3o2)cc1`, the MIC came out at 195 µM (≈ 66.8 µg/mL).

In the next assay the test system is Staphylococcus haemolyticus. Nature of the assay: Antibacterial activity against Methicillin-resistant Staphylococcus haemolyticus MB115 after 24 hrs by microdilution assay. It is filed as functional. Particulars: MB115, 24 h. A digest of the protocol: as §1
As for `COc1ccc(-c2cc(=O)c3c(OC)c(OC)c(OC)cc3o2)cc1`, the MIC is above 128 µg/mL.

Another assay concerns Enterococcus durans. Nature of the assay: Antibacterial activity against Enterococcus durans MB113 after 24 hrs by microdilution assay. It is filed as functional. Particulars: MB113, 24 h. A digest of the protocol: as §2
Consider `COc1ccc(-c2cc(=O)c3c(OC)c(OC)c(OC)cc3o2)cc1`, for which it took 195 µM (≈ 66.8 µg/mL) to inhibit growth (MIC).

The next assay relates to Staphylococcus epidermidis. Briefly: Antibacterial activity against Methicillin-resistant Staphylococcus epidermidis MB169 after 24 hrs by microdilution assay. It counts as functional. Particulars: MB169, 24 h. A digest of the protocol:
as §1
With `COc1ccc(-c2cc(=O)c3c(OC)c(OC)c(OC)cc3o2)cc1`, the minimal inhibitory concentration (MIC) amounted to 390 µM (≈ 134 µg/mL).

The subject of a further assay is Enterococcus faecalis. Nature of the assay: Antibacterial activity against Vancomycin resistant Enterococcus faecalis MB19 after 24 hrs by microdilution assay. Particulars: MB19, 24 h. It counts as functional. Summed up: as §1
Compound `COc1ccc(-c2cc(=O)c3c(OC)c(OC)c(OC)cc3o2)cc1` had an MIC of 195 µM (≈ 66.8 µg/mL).

Another assay has as its system Enterococcus faecium. Nature of the assay: Antibacterial activity against Enterococcus faecium MB2 after 24 hrs by microdilution assay. It counts as functional. Particulars: MB2, 24 h. Summed up:
as §2
The compound `COc1ccc(-c2cc(=O)c3c(OC)c(OC)c(OC)cc3o2)cc1` gave an MIC of 390 µM (≈ 134 µg/mL).

The subject of the next assay is Staphylococcus epidermidis. Nature of the assay: Antibacterial activity against Methicillin-resistant Staphylococcus epidermidis MB165 after 24 hrs by microdilution assay. Particulars: MB165, 24 h. It counts as functional. A digest of the protocol: as §1
`COc1ccc(-c2cc(=O)c3c(OC)c(OC)c(OC)cc3o2)cc1` came in with an MIC above 128 µg/mL.

For the next assay, the system named is Staphylococcus saprophyticus. Nature of the assay: Antibacterial activity against Staphylococcus saprophyticus MB41 after 24 hrs by microdilution assay. Particulars: MB41, 24 h. It counts as functional. Summed up:
as §2
`COc1ccc(-c2cc(=O)c3c(OC)c(OC)c(OC)cc3o2)cc1` showed a minimum inhibitory concentration (MIC) above 128 µg/mL.

The next assay concerns Staphylococcus simulans. Briefly: Antibacterial activity against Staphylococcus simulans MB94 after 24 hrs by microdilution assay. Particulars: MB94, 24 h. It is filed as functional. Summed up: as §2
`COc1ccc(-c2cc(=O)c3c(OC)c(OC)c(OC)cc3o2)cc1` displayed a minimal inhibitory concentration (MIC) above 128 µg/mL.

The subject of another assay is Enterococcus faecium. Nature of the assay: Antibacterial activity against Enterococcus faecium MB152 after 24 hrs by microdilution assay. It counts as functional. Particulars: MB152, 24 h. Summed up: as §2
In turn, `COc1ccc(-c2cc(=O)c3c(OC)c(OC)c(OC)cc3o2)cc1` had a minimal inhibitory concentration (MIC) of 195 µM (≈ 66.8 µg/mL).

For the next assay, the system named is Staphylococcus warneri. Briefly: Antibacterial activity against Methicillin-resistant Staphylococcus warneri MB74 after 24 hrs by microdilution assay. It is filed as functional. Particulars: MB74, 24 h. A digest of the protocol: as §1
`COc1ccc(-c2cc(=O)c3c(OC)c(OC)c(OC)cc3o2)cc1` yielded a minimal inhibitory concentration (MIC) of 390 µM (≈ 134 µg/mL).

The test system of a further assay is Staphylococcus lugdunensis. Briefly: Antibacterial activity against Staphylococcus lugdunensis MB96 after 24 hrs by microdilution assay. It is filed as functional. Particulars: MB96, 24 h. A digest of the protocol: as §2
Compound `COc1ccc(-c2cc(=O)c3c(OC)c(OC)c(OC)cc3o2)cc1` showed an MIC above 128 µg/mL.

The subject of another assay is Staphylococcus aureus. Nature of the assay: Antibacterial activity against Methicillin-resistant Staphylococcus aureus MB18 after 24 hrs by microdilution assay. It is filed as functional. Particulars: MB18, 24 h. A digest of the protocol:
as §1
Take `COc1ccc(-c2cc(=O)c3c(OC)c(OC)c(OC)cc3o2)cc1`: the MIC was 390 µM (≈ 134 µg/mL).

A further assay concerns Enterococcus faecalis. Nature of the assay: Antibacterial activity against Enterococcus faecalis MB76 after 24 hrs by microdilution assay. It is filed as functional. Particulars: MB76, 24 h. Summed up:
as §1
Regarding `COc1ccc(-c2cc(=O)c3c(OC)c(OC)c(OC)cc3o2)cc1`, the minimal inhibitory concentration (MIC) is 390 µM (≈ 134 µg/mL).

By MIC is commonly meant the smallest concentration in the dilution series that meets the test's criterion for growth inhibition. High values mean a need for much substance, low ones inhibition by little substance.
